From ChEMBL document CHEMBL4043073, “Boronic Acid Modifications Enhance the Anti-Influenza A Virus Activities of Novel Quindoline Derivatives” (J Med Chem, 2017)
Calls of active or inactive are those of the source. No cut-off for these calls is given here.

Columns and labels:
Canis lupus familiaris [1] = species on record: Canis lupus familiaris; experiment: (§1) Inhibition of NFkappaB activation-mediated viral RNA synthesis in MDCK cells infected with Influenza A virus (A/Puerto Rico/8/34(H1N1)) assessed as NF-kB phosphorylation level at 10 uM preincubated with virus for 1 hr followed by viral infection measured after 4 hrs by Western blot method relative to control (reference value: 1.8); assay type: cell-based
Method in brief: (§2)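 PR8 (MOI 1.0) pretreated with compound 1 h at 37 °C, then MDCK cells were kept in infecting medium with 5 or 10 μM for 4 h; ribavirin 50 μg/mL as comparator. Lysates were immunoblotted for phospho-ERK1/2, p38, NF-κB or Akt, with β-actin/GAPDH loading controls and AP/NBT-BCIP detection. Densitometry was normalised to uninfected cells (= 1.0); n = 3.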

Canis lupus familiaris [2] = species on record: Canis lupus familiaris; experiment: as §1, with “endocytosis” for “RNA synthesis”, “Akt” for “NF-kB”, “1.4)” for “1.8)”; assay type: cell-based; method in brief: as §2
[3] = Drug uptake in human A549 cell membranes at 20 uM after 4 hrs by DAPI staining based confocal microscopic analysis; assay type: ADME; conditions: a549, 4 h
Method in brief: (§3)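 A549 cells incubated with 20 μM compound 4 h at 37 °C, then fixed and DAPI-stained. Compound intrinsic fluorescence located by confocal microscopy.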

Influenza A virus [4] = experiment: Antiviral activity against Influenza A virus H3N2 strain (A/swine/Minnesota/02719/2009) infected in MDCK cells assessed as reduction in viral HA titer by measuring reduction in chicken RBC […] after 24 hrs by hemagglutination test; assay type: functional, cell-based
Method in brief: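 MDCK cells infected at MOI 3.0 (single-cycle) with PR8, Cal09 or swine H3N2 Minnesota, then treated with compound for 24 h. Supernatant HA titers were read by 2-fold serial dilution with an equal volume of 1% chicken RBCs, 60 min at 4 °C. Expressed as percent of untreated-cell HA titer; IC50 derived; n = 4.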

Canis lupus familiaris [5] = species on record: Canis lupus familiaris; experiment: (§4) Inhibition of MAPK signaling-mediated nuclear import of viral RNP in MDCK cells infected with Influenza A virus (A/Puerto Rico/8/34(H1N1)) assessed as p38 phosphorylation at 5 uM preincubated with virus for 1 hr followed by viral infection after 4 hrs by Western blot method relative to control (reference value: 5.1); assay type: cell-based; method in brief: as §2
Canis lupus familiaris [6] = species on record: Canis lupus familiaris; experiment: as §4, with “ERK1/2” for “p38”, “10” for “5”, “1.4)” for “5.1)”; assay type: cell-based; method in brief: as §2
Canis lupus familiaris [7] = species on record: Canis lupus familiaris; experiment: as §4, with “at 10” for “at 5”; assay type: cell-based; method in brief: as §2
Influenza A virus [8] = experiment: Antiviral activity against Influenza A virus (A/Puerto Rico/8/34(H1N1)) infected in MDCK cells assessed as virus yeild reduction at 10 uM preincubated with virus for 1 hr followed by viral infection for 1 hr measured at 24 hrs post infection by crystal violet staining based plaque assay; assay type: functional, cell-based; conditions: A/Puerto Rico/8/1934(H1N1)
Method in brief: (§5)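 PR8 (MOI 1.0) preincubated with compound (2.5–10 μM) 1 h at 37 °C, then used to infect MDCK cells. After adsorption, medium with the same compound concentration was added. At 24 h p.i. supernatant virus titer was measured by plaque assay; n = 3.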

[9] = Selectivity index, ratio of CC50 for MDCK cells to IC50 for Influenza A virus (A/Puerto Rico/8/34(H1N1)) infected in MDCK cells by plaque assay; assay type: toxicity, cell-based; conditions: dog, read-out: Ratio CC50/IC50
Influenza A virus [10] = experiment: Antiviral activity against Influenza A virus (A/Puerto Rico/8/34(H1N1)) infected in MDCK cells assessed as reduction in virus titer preincubated with virus for 1 hr followed by viral infection measured after 24 hrs by crystal violet staining based plaque assay; assay type: functional, cell-based; conditions: A/Puerto Rico/8/1934(H1N1); method in brief: as §5
[11] = Drug uptake in human A549 cell nucleus at 20 uM after 4 hrs by DAPI staining based confocal microscopic analysis; assay type: ADME; conditions: a549, 4 h; method in brief: as §3
Influenza A virus [12] = experiment: Antiviral activity against Influenza A virus (A/Puerto Rico/8/34(H1N1)) infected in Kunming mouse assessed as pulmonary viral titer reduction at 10 mg/kg/day, po qd for 4 days measured on day 4 post last dose by crystal violet staining based plaque assay; assay type: functional, organism-based; conditions: A/Puerto Rico/8/1934(H1N1)
Method in brief: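 Female 4-week-old Kunming mice infected intranasally with PR8 (4 HAU/mouse). Oral gavage once daily began 2 h post-inoculation; placebo control. Mice euthanised on day 4; lungs homogenised in PBS and titrated by plaque assay on cell monolayers (agarose overlay, 3 days, crystal violet).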

[13] = Selectivity index, ratio of CC50 for MDCK cells to IC50 for Influenza A virus (A/Puerto Rico/8/34(H1N1)) infected in MDCK cells assessed as reduction in virus-induced cytopathic effect; assay type: toxicity, cell-based; conditions: dog, read-out: Ratio CC50/IC50
[14] = Antiviral activity against Influenza A virus (A/California/04/2009(H1N1)) infected in MDCK cells assessed as virus yeild reduction preincubated with virus at 37 degC for 1 hr followed by viral infection for 1 hr measured after 3 days by crystal violet staining based plaque assay; assay type: functional, cell-based
Method in brief: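 Plaque reduction: about 50–100 PFU/well of PR8, Cal09 or Minnesota preincubated with compound (0–10 μM) 1 h at 37 °C. Mixture then adsorbed to MDCK monolayers 1 h at 4 °C. Overlay was DMEM with 1.5% agarose, DEAE-dextran and 1 μg/mL TPCK-trypsin for 3 days at 37 °C. Glutaraldehyde fix, crystal violet stain, plaque count; IC50 derived; n = 4.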

[15] = Cytotoxicity against MDCK cells after 48 hrs by resazurin based fluorescence method; assay type: cell-based, Canis lupus familiaris; conditions: dog
Method in brief: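 Confluent MDCK, A549 or H1299 cells exposed in triplicate to compound for 48 h at 37 °C (A549/H1299 at 20 μM). Resazurin added to 0.2 mg/mL final for 16 h. Fluorescence read at ex 544 / em 595 nm; viability as % of untreated.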

Influenza A virus [16] = experiment: Antiviral activity against Influenza A virus (A/Puerto Rico/8/34(H1N1)) infected in MDCK cells assessed as virus yeild reduction at 10 uM treated post 1 hr of viral adsorption measured at 24 hrs post infection by crystal violet staining based plaque assay; assay type: functional, cell-based; conditions: A/Puerto Rico/8/1934(H1N1)
Method in brief: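 Time-of-addition on MDCK cells, PR8 MOI 1.0, 10 μM compound. Three arms: cells pretreated before infection; compound present during adsorption 1 h at 4 °C; or compound added after removal of unadsorbed virus. Virus yield at 24 h p.i. by plaque assay; n = 3.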

[17] = test system: Influenza A virus (A/Puerto Rico/8/1934(H1N1)); experiment: Inhibition of Influenza A virus (A/Puerto Rico/8/34(H1N1)) hemagglutinin mediated chicken erythrocytes aggregation at 10 uM after 60 mins by hemagglutination test; assay type: cell-based
Method in brief: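 Hemagglutination inhibition: PR8-induced aggregation of chicken erythrocytes tested with 10 μM compound; anti-HA antibody (0.625–5 μg/mL) as comparator.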

Canis lupus familiaris [18] = species on record: Canis lupus familiaris; experiment: as §4, with “ERK1/2” for “p38”, “1.4)” for “5.1)”; assay type: cell-based; method in brief: as §2
Influenza A virus [19] = experiment: Antiviral activity against Influenza A virus (A/Puerto Rico/8/34(H1N1)) infected in Kunming mouse assessed as intact columnar epithelium in bronchiole without inflammatory cell infiltration at 10 mg/kg/day, po qd for 4 days by hematoxylin and eosin staining based assay; assay type: functional, organism-based; conditions: A/Puerto Rico/8/1934(H1N1)

With `O=C(Nc1ccccc1Nc1c2ccccc2nc2c1[nH]c1ccccc12)c1cccc(B(O)O)c1` the fold change (FC) (Canis lupus familiaris [1]) was 0.4, the fold change (FC) (Canis lupus familiaris [2]) was 0.8 and the Drug uptake [3] was “Active”. For the same molecule, the Activity (Influenza A virus [4]) was “Dose-dependent effect”, the IC50 (Influenza A virus [4]) was 3 µM and the fold change (FC) (Canis lupus familiaris [5]) was 3.3. For the same molecule, the fold change (FC) (Canis lupus familiaris [6]) was 0.6, the fold change (FC) (Canis lupus familiaris [7]) was 2.5 and the Activity (Influenza A virus [8]) was “Active”. The selectivity ratio [9] was 56.8 to 64.6, the Activity (Influenza A virus [10]) was “Dose-dependent effect” and the IC50 (Influenza A virus [10]) was 2.2 µM. For the same molecule, the Drug uptake [11] was “Not Active”, the Activity (Influenza A virus [12]) was “Active” and the selectivity ratio [13] was 27.9. For the same molecule, the IC50 [14] was 3.7 µM, the CC50 at 48 h [15] was 142 µM and the Activity (Influenza A virus [16]) was “inactive”. For the same molecule, the inhibition [17] was “inactive”, the fold change (FC) (Canis lupus familiaris [18]) was 0.7 and the Activity (Influenza A virus [19]) was “Active”.
